# Test results: paper PMC5554713 (ChemMedChem, 2017)
# Columns and labels:
# [1] = system: CaMKII; conditions: cited from earlier work
# [2] = target: α subtype of CaMKII; conditions: cited from earlier work; for kinase activity, α subtype of CaMKII: at 0.5 μM
# [3] = target: β subtype of CaMKII; conditions: cited from earlier work; for kinase activity, β subtype of CaMKII: at 0.5 μM
# [4] = target: CaMKIIγ; conditions: at 0.5 μM; cited from earlier work
# [5] = target: δ subtype of CaMKII; conditions: cited from earlier work; for kinase activity, δ subtype of CaMKII: at 0.5 μM
# [6] = system: β subtype of CaMKII; conditions: cited from earlier work; for activity against β subtype of CaMKII: at 1 μM; for inhibition of β subtype of CaMKII: at 10 μM
# [7] = system: γ subtype of CaMKII; conditions: cited from earlier work; for activity against γ subtype of CaMKII: at 1 μM; for inhibition of γ subtype of CaMKII: at 10 μM
# [8] = system: δ subtype of CaMKII; conditions: cited from earlier work; for activity against δ subtype of CaMKII: at 1 μM; for inhibition of δ subtype of CaMKII: at 10 μM
# [9] = system: 300 kinases; conditions: at 0.5 μM; cited from earlier work
# [10] = target: T1, CaMKIIδ (Homo sapiens, UniProt Q13557); assay type: biochemical; conditions: read-out: inhibition of CaMKIIδ enzyme activity
# [11] = target: T1, CaMKIIδ; assay: Radiometric kinase assay; assay type: biochemical
# Method in brief: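 Outsourced radiometric assay using conventional filter-binding, which directly measures kinase catalytic activity toward a specific substrate. Run as a concentration-dependent study.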
Compound,IC50 [1],Ki [1],"kinase activity, α subtype of CaMKII [2]","kinase activity, β subtype of CaMKII [3]","kinase activity, γ subtype of CaMKII [4]","kinase activity, δ subtype of CaMKII [5]",activity against β subtype of CaMKII [6],inhibition of β subtype of CaMKII [6],activity against γ subtype of CaMKII [7],inhibition of γ subtype of CaMKII [7],activity against δ subtype of CaMKII [8],inhibition of δ subtype of CaMKII [8],"inhibition of kinase activity, α subtype of CaMKII ([2]; at 0.5 μM in the RBC study)","inhibition of kinase activity, β subtype of CaMKII ([3]; at 0.5 μM in the RBC study)","inhibition of kinase activity, δ subtype of CaMKII ([5]; at 0.5 μM in the RBC study)",number of different kinases with more than 60 percent inhibition [9],number of different kinases with more than 80 percent inhibition [9],inhibition at 50 µM [10],IC50 [11],"IC50 for inhibition of CaMKIIδ enzyme activity ([11]; concentration-dependent study, radiometric assay)"
COc1ccc(S(=O)(=O)N(CCO)c2ccccc2CN(C)CC=Cc2ccc(Cl)cc2)cc1 [KN-93],1000 to 4000 nM,370 nM,90%,90%,90%,90%,Neither compound showed activity,80%,Neither compound showed activity,33%,Neither compound showed activity,53%,,,,,,,,
CN(C)S(=O)(=O)c1ccc2c(c1)/C(=C/c1cc3c([nH]1)CCCC3)C(=O)N2 [SU6656],,,,,,,,,,,,,~ 30%,~ 30%,~ 30%,38 kinases,19 kinases,,,
"CCN(CC)CCCC(C)Nc1nc(/C=C/c2ccccc2)nc2cc(Cl)ccc12 (stereo not shown) [Compound 1, (E)-N4-(7-chloro-2-styrylquinazolin-4-yl)-N1,N1-diethylpentane-1,4-diamine]",,,,,,,,,,,,,,,,,,≥ 50%,~5000 nM,single-digit micromolar
CN([C@@H](Cc1ccc(OS(=O)(=O)c2cccc3cnccc23)cc1)C(=O)N1CCN(c2ccccc2)CC1)S(=O)(=O)c1cccc2cnccc12 [KN-62],,900 nM,90%,90%,90%,90%,Neither compound showed activity,22%,Neither compound showed activity,13%,Neither compound showed activity,9%,,,,,,,,
